Screening data as filed in PubChem BioAssay.
BB579 growth dn: reduces growth of yeast BB579 in restrictive medium. S. cerevisiae BB579 growth, OD615, 48 h. inhibition, % at 10 µM. actives 0.51% (n = 140,000);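 active = inhibition above a set limit, 3 SD over the mean compound inhibition, cut at about 44% in these data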
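controls = amphotericin B 10 µg/mL, positive | assay system = DeaD yeast strain BB579 | schedule = 48 h compound exposure at 30 °C after 4 h preincubation | detection = OD615 turbidity measurement | medium = restrictive CSMM-D medium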
Yeast lifespan up: extends the lifespan of yeast; S. cerevisiae growth with nicotinamide, OD615; deaD strain in restrictive glucose medium; inhibition of the nicotinamide effect, % at 10 µM; actives 0.68% (n = 130,000); AID 775;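 active = inhibition above a set limit, placed 3 SD over the median of all compounds, cut at about 26% in these data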;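 note: 0% = nicotinamide-treated wells and 100% = cells grown without nicotinamide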
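Assay system: DeaD-strain S. cerevisiae. Medium: CSMM-D glucose medium, restrictive. Reagent: nicotinamide, 1.5 mM, co-present with compound. Compound: 10 µM single point, 0.25% DMSO. Schedule: culture preincubation 4 h, compound exposure 48 h, both 30 °C. Detection: absorbance at 615 nm.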
sdo1 growth: compounds rescuing growth of sdo1-depleted yeast, bone marrow failure model | actives 0.21% (n = 140,000) | AID 817 | z-score at 10 µM | S. cerevisiae sdo1-depleted JHY4D growth rescue, OD600 30 h; hits give high values; pdr5 snq2 efflux-pump mutant strain;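 active = z-score above 3 at both the 24 hr and the 30 hr optical density reads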;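 note: z-score against mean and SD of all compound wells on the same plate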
HCT116 bCat-KO: beta-catenin-lacking colon tumor cell growth suppression | HCT116 beta-catenin knockout viability, CellTiter-Glo, 60 h; hits give low values | viability, % at 10 µM | actives 1.5% (n = 140,000) | AID 818;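 active = viability at or under a set limit, the compound median less 4 SD, cut at about 6% in these data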;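 note: 0% = Hyamine 1622 control at 20 µM and 100% = untreated cell control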
HCT116 PTEN-null: PTEN-deleted cell growth suppression; actives 1.2% (n = 140,000); HCT116 PTEN-null viability, CellTiter-Glo, 60 h; hits give low values; viability, % at 10 µM;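 active = viability at or below a set limit, 4 SD under the median of all tested compounds, cut at about 3.7% in these data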;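 note: PTEN knockout HCT116 line with beta catenin targeted HCT116 as companion control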
An asterisk follows results filed as active. Only some compounds are listed: those with a hit (about 2.8% of all), similar ones and a draw of the others.

Screening Cc1cccc(Nc2nnc(SCC(=O)NC(=O)Nc3ccc4c(c3)OCCO4)s2)c1 returned BB579 growth dn 6.5, Yeast lifespan up 7.1, sdo1 growth -0.7, HCT116 bCat-KO 0.6* and HCT116 PTEN-null 0.8*.
Screening N=c1n(CC(=O)c2ccc([N+](=O)[O-])cc2)c2ccccc2n1Cc1ccc(Cl)cc1 returned BB579 growth dn -34.2, Yeast lifespan up -2.4, sdo1 growth -2.14, HCT116 bCat-KO 1.3* and HCT116 PTEN-null 1.6*.
`C=Cn1cc[n+](CC(=O)C(C)(C)C)c1` gave BB579 growth dn -6.3, Yeast lifespan up 23.1, sdo1 growth 0.55, HCT116 bCat-KO 85.6 and HCT116 PTEN-null 98.9.
`CC1(C)NC(=O)NC2(C)NC(=O)NC(C)(C)C12` (stereo not drawn) gave BB579 growth dn 0.8, Yeast lifespan up 3.5, sdo1 growth 0.74, HCT116 bCat-KO 95.9 and HCT116 PTEN-null 100.2.
For C[C@H]1CC[C@H]2C(=O)N3[C@H](c4ccccc4Br)[C@@H](C)CC[C@H]3C(=O)N2[C@@H]1c1ccccc1Br the results were BB579 growth dn -26.2, Yeast lifespan up 14.8, sdo1 growth -1.04, HCT116 bCat-KO 2.3* and HCT116 PTEN-null 3.0*.
For CC(NC(=O)c1ccc([N+](=O)[O-])cc1[N+](=O)[O-])c1ccc(-c2ccccc2)cc1 (stereo not drawn) the results were BB579 growth dn -29.4, Yeast lifespan up 1.2, sdo1 growth -1.49, HCT116 bCat-KO 85.5 and HCT116 PTEN-null 86.8.
CC1=NN(Cc2ccccc2)C(=O)C1 was read as BB579 growth dn -18.8, Yeast lifespan up 5.2, sdo1 growth -1.24, HCT116 bCat-KO 114.0 and HCT116 PTEN-null 102.9.
Screening COc1ccc(C(=O)/C=C/c2ccc(OC)c(Cn3nnc4ccccc43)c2)cc1 returned BB579 growth dn -14.7, Yeast lifespan up 0.9, sdo1 growth -0.56, HCT116 bCat-KO 6.0* and HCT116 PTEN-null 5.3.
`CC1(C)CC(=O)C(C(C2=C(O)CC(C)(C)CC2=O)c2ccc(Br)s2)C(=O)C1` (stereo not drawn) gave BB579 growth dn -8.4, Yeast lifespan up 30.5*, sdo1 growth -0.59, HCT116 bCat-KO 77.8 and HCT116 PTEN-null 79.1.
`O=C(CN1CCN(c2ccccc2)CC1)Nc1ccc(Oc2ccccc2)cc1` gave BB579 growth dn -30.7, Yeast lifespan up -8.4, sdo1 growth -1.96, HCT116 bCat-KO 86.6 and HCT116 PTEN-null 89.6.
Screening COc1ccc(CC(=O)Nc2ccc(-c3noc(-c4ccc(Cl)cc4)n3)cc2)cc1 returned BB579 growth dn -23.0, sdo1 growth -0.9, HCT116 bCat-KO 1.6* and HCT116 PTEN-null 0.9*.
`O=c1c(Cl)c(NCCCO)cnn1-c1nc2ccccc2[nH]1` gave BB579 growth dn -27.5, Yeast lifespan up 80.6*, sdo1 growth -0.17, HCT116 bCat-KO 1.3* and HCT116 PTEN-null 2.0*.
For COc1ccc2cc(C(c3nnnn3C(C)(C)C)N3CCc4ccccc4C3)c(=O)[nH]c2c1 (stereo not drawn) the results were BB579 growth dn -15.3, Yeast lifespan up -17.9, sdo1 growth -0.32, HCT116 bCat-KO 3.5* and HCT116 PTEN-null 4.2.
Cc1cc(OC(=O)c2cc(F)c(F)cc2Cl)nc(C)n1 was read as BB579 growth dn -26.2, Yeast lifespan up -3.5, sdo1 growth 3.08, HCT116 bCat-KO 104.4 and HCT116 PTEN-null 111.7.
For Cc1cccc(NC(=O)C2SC(=Nc3c(C)cccc3C)C(C(=O)N3CCOCC3)=C2N)c1 (stereo not drawn) the results were BB579 growth dn 12.7, Yeast lifespan up -5.2, sdo1 growth 0.61, HCT116 bCat-KO 92.9 and HCT116 PTEN-null 86.1.
For COc1cc(C(=O)NC(=S)NNC(=O)c2cnccn2)cc(OC)c1OC the results were BB579 growth dn 88.1*, Yeast lifespan up 8.7, sdo1 growth 1.95, HCT116 bCat-KO 7.5 and HCT116 PTEN-null 12.6.
Screening CCC(=O)N(Cc1ccco1)c1nc(C(=O)Nc2ccc(Cl)cc2)c(C)s1 returned BB579 growth dn -16.6, Yeast lifespan up 6.4, sdo1 growth -0.88, HCT116 bCat-KO 80.9 and HCT116 PTEN-null 72.4.
For O=C(O)CSc1nc(-c2ccc(Cl)cc2)nc2c1oc1ccccc12 the results were BB579 growth dn 70.5*, Yeast lifespan up -6.8, sdo1 growth -0.83, HCT116 bCat-KO 93.3 and HCT116 PTEN-null 99.4.
Screening O=C(CCCC(=O)N(CC(=O)NC1CCCCC1)Cc1ccc2c(c1)OCO2)Nc1ccccn1 returned BB579 growth dn -26.5, Yeast lifespan up 28.2*, sdo1 growth 1.53, HCT116 bCat-KO 94.8 and HCT116 PTEN-null 98.0.
Screening O=C(Cc1ccccc1)NCC(=O)OCC(=O)c1ccc(Cl)c([N+](=O)[O-])c1 returned BB579 growth dn 13.5, Yeast lifespan up 3.5, sdo1 growth 0.64, HCT116 bCat-KO 86.8 and HCT116 PTEN-null 101.0.
For COc1ccc(CNC(=O)CSc2nnc(-c3ccc(NC(C)=O)cc3)n2C)cc1 the results were BB579 growth dn 47.7*, Yeast lifespan up -27.1, sdo1 growth -0.34, HCT116 bCat-KO 84.3 and HCT116 PTEN-null 86.7.
Screening Cc1cc(N2CCCCC2)nc(NCc2ccccc2)n1 returned BB579 growth dn -1.6, Yeast lifespan up -19.8, sdo1 growth -0.41, HCT116 bCat-KO 6.0* and HCT116 PTEN-null 8.0.
Cc1ccc2[nH]c3c(N4CCCCCC4)ncnc3c2c1 was read as BB579 growth dn -18.0, Yeast lifespan up -28.3, sdo1 growth -2.03, HCT116 bCat-KO 5.1* and HCT116 PTEN-null 9.4.
Screening O=C(Nc1ccc(S(=O)(=O)N2CCCCC2)cc1)c1ccc(CN2CCOCC2)cc1 returned BB579 growth dn -2.5, sdo1 growth 0.53, HCT116 bCat-KO 5.9* and HCT116 PTEN-null 9.8.
Screening Cc1ccc(-n2nc(C)c3c2OC(N)=C(C#N)C3c2ccoc2)cc1 (stereo not drawn) returned BB579 growth dn -65.9, Yeast lifespan up 29.6*, sdo1 growth -0.65, HCT116 bCat-KO 109.9 and HCT116 PTEN-null 96.1.
`O=[N+]([O-])c1ccc(O)c(/C=N/Nc2nc3ccccc3[nH]2)c1` gave BB579 growth dn -4.2, Yeast lifespan up -6.2, sdo1 growth 0.09, HCT116 bCat-KO 4.2* and HCT116 PTEN-null 5.2.
Screening O=C(CN1/C(=C(/O)c2ccccc2)C(=O)c2ccccc2S1(=O)=O)c1ccccc1 returned BB579 growth dn 11.6, Yeast lifespan up 12.1, sdo1 growth -0.26, HCT116 bCat-KO 65.2 and HCT116 PTEN-null 63.4.
Screening COc1cccc(NC(=O)N(Cc2cc3cc(C)cc(C)c3[nH]c2=O)CC2COCCO2)c1 (stereo not drawn) returned BB579 growth dn -34.4, Yeast lifespan up -14.2, sdo1 growth 0.19, HCT116 bCat-KO 50.9 and HCT116 PTEN-null 58.2.
For COc1cc2[nH]c(=O)n3nc(-c4ccccc4)nc3c2cc1OC the results were BB579 growth dn -46.0, Yeast lifespan up -0.8, sdo1 growth -0.45, HCT116 bCat-KO 62.2 and HCT116 PTEN-null 46.4.
Screening O=C(Nc1ccccc1)Nc1nc(-c2ccc(F)cc2)cs1 returned BB579 growth dn -73.2, Yeast lifespan up -1.1, sdo1 growth 0.15, HCT116 bCat-KO 100.0 and HCT116 PTEN-null 98.3.
